Test results as given in PMC8516733 (Biomedicine & pharmacotherapy = Biomedecine & …, 2021).
Where “and” joins values, the source holds several entries; their conditions need not be identical. Identical values can stand only once. Entries after “also recorded” stand apart in the source; their conditions may differ.

Experiments:
[1] = target: T1, cloned rat kappa opioid receptors (Rattus norvegicus, UniProt P34975); experiment: cell-based; assay type: cell-based
KOR = details: cited from earlier work; for Duration of action in vivo: after a single dose
[2] = target: T1, cloned rat kappa opioid receptors; assay type: biochemical
[3] = target: cloned rat κappa opioid receptors (Rattus norvegicus, UniProt P34975); experiment: Adenylyl cyclase assay; assay type: cell-based; details: relative to Dyn (1–13)NH2; 50 μM forskolin
cloned rat κappa opioid receptors, sequence (P34975 whole entry): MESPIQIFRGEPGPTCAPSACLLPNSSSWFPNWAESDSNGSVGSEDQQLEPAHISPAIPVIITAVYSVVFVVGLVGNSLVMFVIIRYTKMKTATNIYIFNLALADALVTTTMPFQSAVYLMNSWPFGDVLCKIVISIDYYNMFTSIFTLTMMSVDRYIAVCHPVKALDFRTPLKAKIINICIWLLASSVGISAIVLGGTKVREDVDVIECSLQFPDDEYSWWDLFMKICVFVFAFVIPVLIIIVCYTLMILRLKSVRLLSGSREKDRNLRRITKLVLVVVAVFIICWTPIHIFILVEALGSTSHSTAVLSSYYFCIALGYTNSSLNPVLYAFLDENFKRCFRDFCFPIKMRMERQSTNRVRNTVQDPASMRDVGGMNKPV
In short: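 CHO cells stably expressing the receptor were washed twice in F12 medium and labelled for 4 h with 12 μCi [3H]adenine. They were then incubated 40 min at 37 °C with forskolin, peptidase inhibitors (10 μM bestatin, 30 μM captopril, 50 μM l-leucyl-l-leucine) and test compound at 0.1–10,000 nM in 10-fold steps. The reaction was stopped with SDS/cAMP, then perchloric acid. [3H]cAMP was counted by scintillation, with [14C]cAMP used for recovery and crossover correction.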

T1 sequence (P34975 whole entry): as above

Compound: CC1C2Cc3ccc(O)cc3C1(C)CCN2CC1CC1 (single isomer, unassigned; (+)) [(+)-Cyclazocine, (+)-cyclazocine]
- Effect of the compound alone on FMP fluorescence [1]: did not affect FMP fluorescence

Compound: CC(C)[C@@H](CN1CC[C@@](C)(c2cccc(O)c2)[C@@H](C)C1)NC(=O)[C@H]1Cc2ccc(O)cc2CN1 [JDTic]
- Duration of action in vivo (KOR): lasting weeks after a single dose

Compound: CC(C)=CCN1CCC2(C)c3cc(O)ccc3CC1C2C (stereo not drawn) [Pentazocine, pentazocine]
- Efficacy (relative) [1]: 0.44 ± 0.04
- IC50 [1]: 26.6 nM

Compound: Oc1ccc2c3c1O[C@H]1c4[nH]c5c(c4C[C@@]4(O)[C@@H](C2)N(CC2CC2)CC[C@]314)C[C@@]1(O)[C@H]2Cc3ccc(O)c4c3[C@@]1(CCN2CC1CC1)[C@H]5O4 [nor-BNI, nor-binaltorphimine]
- Effect of the compound alone on FMP fluorescence [1]: Neither zyklophin nor nor-BNI alone influenced FMP fluorescence
- Duration of action in vivo (KOR): lasting weeks after a single dose

Compound: [N-Allyl-Tyr^1]zyklophin [JVA 3419]
- Efficacy, FMP blue [1]: 0.15 ± 0.04
- Efficacy, [35S]GTPγS [2]: 0.07 ± 0.17
- Efficacy, adenylyl cyclase [3]: 0.33

Compound: [N-Benzyl-Tyr^1,Dap(Ac)^8]Dyn A(1–11) amide [JVA 3416]
- Efficacy, FMP blue [1]: 0.48 and 0.48 ± 0.10
- Efficacy, [35S]GTPγS [2]: 0.26 ± 0.06
- Efficacy, adenylyl cyclase [3]: 1.0

Compound: [N-BenzylTyr^1,cyclo(D-Asp^5,Dap^8]Dyn (1–11) amide [Zyklophin]
- Effect of the compound alone on FMP fluorescence [1]: Neither zyklophin nor nor-BNI alone influenced FMP fluorescence; also recorded: did not elicit a significant reduction in FMP fluorescence
- Efficacy, FMP blue [1]: 0
- Kb ([1]; read-out: KB from Schild regression, antagonism of U50,488): 564 nM
- Efficacy, [35S]GTPγS [2]: 0
- Efficacy, adenylyl cyclase [3]: 0.23
- Duration of antagonism (KOR; after systemic administration): less than 12 h

Compound: [N-Methyl-Tyr^1]zyklophin [JVA 3418]
- Efficacy, FMP blue [1]: 0.14 ± 0.03
- Efficacy, [35S]GTPγS [2]: 0.10 ± 0.10
- Efficacy, adenylyl cyclase [3]: 0.58

Compound: zyklophin-(1–8) [JVA 3413]
- Efficacy, FMP blue [1]: 0.22 ± 0.04
- Efficacy, [35S]GTPγS [2]: 0.07 ± 0.14
- Efficacy, adenylyl cyclase [3]: 0.35
